The source of these data is ChEMBL document CHEMBL4725242, “Discovery of GS-9688 (Selgantolimod) as a Potent and Selective Oral Toll-Like Receptor 8 Agonist for the Treatment of Chronic Hepatitis B” (J Med Chem, 2020).

Data set [1] has as its target Toll-like receptor 5 (Homo sapiens) (UniProt O60602). Briefly: Agonist activity at human TLR5 expressed in HEK293 cells assessed as increase in NF-kappaB activation up to 10 uM incubated for 24 hrs by quanti-blue SEAP reporter gene assay. Format: cell-based. As to conditions: dose microM <=10, time 24.0 hrs. An outline of the steps:
(§1)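 HEK293 cells stably expressing individual human TLRs or other innate immune receptors, used as reporter gene assays. Minimum effective concentration defined as the level giving a 3-fold rise over background.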
(A reporter such as luciferase makes a cellular process visible.)

Data set [2] can be described thus: Drug metabolism in human hepatocytes assessed as oxidation of lipophilic chain. In kind it is ADME, cell-based, Hepatocyte.
Data set [3] is described as follows: Clearance in Sprague-Dawley rat at 1 mg/kg, iv administered as 30 mins infusion by HPLC-MS analysis. In kind it is ADME, organism-based. As to conditions: in vivo. An outline of the steps: (§2)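 30-min intravenous infusion: Sprague Dawley rats 1 mg/kg, beagle dogs 0.25 mg/kg, cynomolgus monkeys 0.1 mg/kg; n = 3 per species, reported as mean ± SD.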
The nature of data set [4]: Cmax in Sprague-Dawley rat at 5 mg/kg, po administered via gavage by HPLC-MS analysis. As to conditions: in vivo. Details: route oral, dose 5 mg/kg. In kind it is ADME, organism-based. The procedure, abridged: (§3)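 Oral dosing in 2% ethanol/40% PEG 300/58% 0.01N HCl: Sprague Dawley rats 5 mg/kg, beagle dogs 0.5 mg/kg, cynomolgus monkeys 3 mg/kg.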
Data set [5] can be described thus: Half life in Beagle dog at 0.25 mg/kg, iv administered as 30 mins infusion by HPLC-MS analysis. As to conditions: in vivo. In kind it is ADME, organism-based, Canis lupus familiaris. An outline of the steps: as §2
Data set [6] is described as follows: Cmax in Beagle dog at 0.5 mg/kg, po administered via gavage by HPLC-MS analysis. In kind it is ADME, organism-based, Canis lupus familiaris. Further details: route oral, dose 0.5 mg/kg. To be noted: in vivo. The procedure, abridged:
as §3

The nature of data set [7]: Clearance in cynomolgus monkey at 0.1 mg/kg, iv administered as 30 mins infusion by HPLC-MS analysis. To be noted: in vivo. In kind it is ADME, organism-based, Macaca fascicularis. An outline of the steps: as §2
A short description of data set [8]: Cmax in cynomolgus monkey at 3 mg/kg, po administered via gavage by HPLC-MS analysis. Format: ADME, organism-based, Macaca fascicularis. Details: route oral, dose 3 mg/kg. To be noted: in vivo. An outline of the steps:
as §3

The nature of data set [9]: Drug absorption in Beagle dog at 0.5 mg/kg, po administered via gavage by HPLC-MS analysis. To be noted: in vivo, read-out: Drug absorption. Format: ADME, organism-based, Canis lupus familiaris. The procedure, abridged:
as §3

Data set [10] has as its target T1, Toll-like receptor 8 (Homo sapiens) (UniProt Q9NR97).
T1 sequence (whole entry): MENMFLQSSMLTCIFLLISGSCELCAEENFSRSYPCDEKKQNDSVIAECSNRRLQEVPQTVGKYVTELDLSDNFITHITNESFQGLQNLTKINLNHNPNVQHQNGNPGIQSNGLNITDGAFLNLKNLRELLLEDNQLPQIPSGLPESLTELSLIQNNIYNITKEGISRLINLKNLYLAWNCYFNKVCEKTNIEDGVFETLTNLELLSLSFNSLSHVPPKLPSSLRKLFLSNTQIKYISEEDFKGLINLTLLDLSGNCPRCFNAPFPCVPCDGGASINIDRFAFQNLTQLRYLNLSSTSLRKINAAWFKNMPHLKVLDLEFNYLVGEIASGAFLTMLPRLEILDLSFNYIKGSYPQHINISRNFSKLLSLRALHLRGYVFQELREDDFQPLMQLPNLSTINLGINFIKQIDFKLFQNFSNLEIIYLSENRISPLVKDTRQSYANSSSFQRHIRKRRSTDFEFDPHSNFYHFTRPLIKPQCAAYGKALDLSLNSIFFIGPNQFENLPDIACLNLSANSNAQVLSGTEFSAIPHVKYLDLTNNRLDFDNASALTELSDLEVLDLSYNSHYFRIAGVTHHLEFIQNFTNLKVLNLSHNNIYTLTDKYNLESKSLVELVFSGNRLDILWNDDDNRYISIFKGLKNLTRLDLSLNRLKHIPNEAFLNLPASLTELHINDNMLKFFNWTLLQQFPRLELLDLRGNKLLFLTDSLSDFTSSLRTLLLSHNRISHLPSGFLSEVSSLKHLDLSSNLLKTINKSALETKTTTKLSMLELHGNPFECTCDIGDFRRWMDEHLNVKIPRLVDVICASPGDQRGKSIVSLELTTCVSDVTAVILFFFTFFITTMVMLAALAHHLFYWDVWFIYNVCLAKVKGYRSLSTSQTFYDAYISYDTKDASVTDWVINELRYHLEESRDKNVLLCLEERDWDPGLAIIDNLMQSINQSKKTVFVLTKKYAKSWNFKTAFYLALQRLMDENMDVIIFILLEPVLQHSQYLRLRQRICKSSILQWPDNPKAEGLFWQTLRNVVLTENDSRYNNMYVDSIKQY
Briefly: Agonist activity at human TLR8 expressed in HEK293 cells assessed as increase in NF-kappaB activation incubated for 24 hrs by quanti-blue SEAP reporter gene assay. In kind it is cell-based. To be noted: filed as agonist. An outline of the steps:
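HEK293 cells stably expressing human TLR8 reporter. Value taken as the minimum effective concentration (MEC), defined as the concentration giving a 3-fold increase in reporter signal above background.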

Data set [11] concerns the target Toll-like receptor 3 (Homo sapiens) (UniProt O15455). Briefly: Agonist activity at human TLR3 expressed in HEK293 cells assessed as increase in NF-kappaB activation up to 10 uM incubated for 18 hrs by quanti-blue SEAP reporter gene assay. Format: cell-based. As to conditions: dose microM <=10, time […]. The procedure, abridged: as §1
For data set [12], the target named is T2, Nucleotide-binding oligomerization domain-containing protein 1 (Homo sapiens) (UniProt Q9Y239).
T2 sequence (whole entry): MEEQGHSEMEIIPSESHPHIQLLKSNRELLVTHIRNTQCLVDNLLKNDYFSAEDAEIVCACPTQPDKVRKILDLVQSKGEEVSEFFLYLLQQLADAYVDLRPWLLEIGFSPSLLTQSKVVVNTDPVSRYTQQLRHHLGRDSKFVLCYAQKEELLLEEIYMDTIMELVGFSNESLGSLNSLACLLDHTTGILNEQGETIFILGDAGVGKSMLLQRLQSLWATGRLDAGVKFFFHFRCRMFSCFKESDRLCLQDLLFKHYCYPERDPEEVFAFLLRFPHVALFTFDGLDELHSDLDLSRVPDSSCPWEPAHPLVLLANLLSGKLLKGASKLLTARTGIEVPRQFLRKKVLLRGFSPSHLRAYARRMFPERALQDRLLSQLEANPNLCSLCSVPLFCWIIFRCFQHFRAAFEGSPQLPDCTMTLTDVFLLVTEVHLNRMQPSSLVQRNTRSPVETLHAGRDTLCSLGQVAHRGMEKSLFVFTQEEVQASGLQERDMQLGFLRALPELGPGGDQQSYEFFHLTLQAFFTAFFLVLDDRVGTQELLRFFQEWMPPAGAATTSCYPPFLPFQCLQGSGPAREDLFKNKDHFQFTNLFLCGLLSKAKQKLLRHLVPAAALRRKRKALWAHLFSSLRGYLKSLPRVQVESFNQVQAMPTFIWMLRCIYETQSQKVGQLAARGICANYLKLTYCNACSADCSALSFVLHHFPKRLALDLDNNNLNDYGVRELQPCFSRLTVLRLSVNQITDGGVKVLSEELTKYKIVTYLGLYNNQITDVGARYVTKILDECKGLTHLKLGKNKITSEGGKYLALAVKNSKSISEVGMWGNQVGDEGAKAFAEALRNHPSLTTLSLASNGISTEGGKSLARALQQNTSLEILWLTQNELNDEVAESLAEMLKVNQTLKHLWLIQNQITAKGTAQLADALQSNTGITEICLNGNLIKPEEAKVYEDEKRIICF
Briefly: Agonist activity at human NOD1 expressed in HEK293 cells assessed as increase in NF-kappaB activation up to 10 uM incubated for 24 hrs by quanti-blue SEAP reporter gene assay. Format: cell-based. To be noted: dose microM <=10, time 24.0 hrs. An outline of the steps:
as §1

What is called clearance is the volume of plasma or blood freed of the substance per unit of time. Broadly, the Cmax is the peak of the concentration-time curve. The term half-life denotes the time needed for the level to fall by half in the phase considered.

The source made the active and inactive calls.

Sequence of Toll-like receptor 5 (Homo sapiens) (O60602 whole entry): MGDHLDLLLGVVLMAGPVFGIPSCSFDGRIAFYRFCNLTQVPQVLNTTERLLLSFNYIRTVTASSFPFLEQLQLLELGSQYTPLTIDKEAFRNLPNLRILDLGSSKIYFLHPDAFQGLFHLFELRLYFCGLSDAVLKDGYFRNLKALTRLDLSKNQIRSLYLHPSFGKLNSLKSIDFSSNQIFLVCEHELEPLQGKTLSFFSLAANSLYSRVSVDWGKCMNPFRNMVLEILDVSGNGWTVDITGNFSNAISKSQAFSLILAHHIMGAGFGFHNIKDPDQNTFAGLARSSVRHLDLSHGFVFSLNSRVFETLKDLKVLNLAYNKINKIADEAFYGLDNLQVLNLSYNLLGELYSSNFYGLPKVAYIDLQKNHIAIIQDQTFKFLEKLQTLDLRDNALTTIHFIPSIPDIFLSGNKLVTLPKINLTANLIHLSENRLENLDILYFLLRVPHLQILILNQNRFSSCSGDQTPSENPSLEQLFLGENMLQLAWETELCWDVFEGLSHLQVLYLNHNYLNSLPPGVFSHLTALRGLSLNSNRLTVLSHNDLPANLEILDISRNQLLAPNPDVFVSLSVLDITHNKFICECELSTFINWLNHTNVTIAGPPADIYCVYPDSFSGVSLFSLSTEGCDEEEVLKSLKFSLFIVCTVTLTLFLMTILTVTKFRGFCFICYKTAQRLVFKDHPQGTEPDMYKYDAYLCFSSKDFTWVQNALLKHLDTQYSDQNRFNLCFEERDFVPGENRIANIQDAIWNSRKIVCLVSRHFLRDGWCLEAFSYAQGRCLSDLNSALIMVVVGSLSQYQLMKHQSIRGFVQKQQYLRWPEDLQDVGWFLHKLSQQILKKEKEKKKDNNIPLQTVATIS
Sequence of Toll-like receptor 3 (Homo sapiens) (O15455 whole entry, the tested form may be a part): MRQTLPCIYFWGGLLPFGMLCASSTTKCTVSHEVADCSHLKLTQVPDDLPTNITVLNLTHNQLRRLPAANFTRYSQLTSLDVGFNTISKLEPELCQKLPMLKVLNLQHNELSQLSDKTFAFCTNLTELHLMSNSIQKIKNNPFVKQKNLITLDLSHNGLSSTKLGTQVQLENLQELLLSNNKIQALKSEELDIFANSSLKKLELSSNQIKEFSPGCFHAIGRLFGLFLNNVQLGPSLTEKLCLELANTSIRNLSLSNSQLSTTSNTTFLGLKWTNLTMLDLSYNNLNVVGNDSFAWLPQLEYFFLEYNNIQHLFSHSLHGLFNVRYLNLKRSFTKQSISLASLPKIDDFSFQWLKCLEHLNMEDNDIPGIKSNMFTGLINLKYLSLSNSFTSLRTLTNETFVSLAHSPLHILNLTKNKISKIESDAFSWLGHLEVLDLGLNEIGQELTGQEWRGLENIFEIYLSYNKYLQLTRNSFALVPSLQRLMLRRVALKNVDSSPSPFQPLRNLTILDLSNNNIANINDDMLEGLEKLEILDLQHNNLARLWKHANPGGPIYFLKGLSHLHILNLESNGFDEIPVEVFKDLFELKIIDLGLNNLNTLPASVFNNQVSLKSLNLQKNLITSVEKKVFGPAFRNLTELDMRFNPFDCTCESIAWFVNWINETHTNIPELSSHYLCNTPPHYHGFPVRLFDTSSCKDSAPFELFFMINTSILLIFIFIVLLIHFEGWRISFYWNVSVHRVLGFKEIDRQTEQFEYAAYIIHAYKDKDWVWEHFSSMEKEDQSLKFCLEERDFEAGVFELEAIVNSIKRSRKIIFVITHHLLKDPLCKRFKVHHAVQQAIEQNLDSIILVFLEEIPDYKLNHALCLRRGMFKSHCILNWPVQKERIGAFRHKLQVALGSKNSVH

As to `CCCC[C@](C)(CO)Nc1nc(N)nc2cc(F)cnc12` [SELGANTOLIMOD], the outcome in data set [1], in [11] and in [12] was inactive. For the same compound, the Drug metabolism entry in data set [2] was “Metabolite_Detected”. Besides, the clearance in [3] is 30 mL/min/kg; in data set [7] it was 103 mL/min/kg. Besides, the results for the Cmax in data set [4], in [6] and in [8] were 517 nM, 9.7 nM and 1.2 nM, respectively. Further, in data set [5], the half-life is 1.32 h. For the same compound, the Fa in data set [9] was 28%. The MEC in data set [10] was 49 nM.
